According to ChEMBL document CHEMBL2203015, “Synthesis and biological evaluation of 5-aryloxypyrazole derivatives bearing a rhodanine-3-aromatic acid as potential antimicrobial agents” (Bioorg Med Chem Lett, 2012):
Values after ≈ are worked out from the molar mass of the structure shown. Active and inactive are the calls of the source. No cut-off for these calls is given here.

How the values were obtained:
[1] = tested on: Staphylococcus aureus; assay: Antibacterial activity against quinolone-resistant Staphylococcus aureus CCARM 3519 incubated for 24 hrs serial dilution method; format: functional; conditions: CCARM 3519, 24 h
[2] = tested on: Staphylococcus aureus; assay: Potency index, ratio of MIC for oxacillin to MIC for compound against multidrug-resistant Staphylococcus aureus CCARM 3506 incubated for 24 hrs serial dilution method; format: functional
[3] = tested on: Staphylococcus aureus; assay: Potency index, ratio of MIC for oxacillin to MIC for compound against quinolone-resistant Staphylococcus aureus CCARM 3505 incubated for 24 hrs serial dilution method; format: functional
[4] = tested on: Staphylococcus aureus; assay: Potency index, ratio of MIC for norfloxacin to MIC for compound against quinolone-resistant Staphylococcus aureus CCARM 3505 incubated for 24 hrs serial dilution method; format: functional
[5] = tested on: Staphylococcus aureus; assay: Antibacterial activity against quinolone-resistant Staphylococcus aureus CCARM 3505 incubated for 24 hrs serial dilution method; format: functional; conditions: CCARM 3505, 24 h
[6] = tested on: Escherichia coli; assay: Antibacterial activity against Escherichia coli 1356 incubated for 24 hrs serial dilution method; format: functional; conditions: Escherichia coli, 1356, 24 h
[7] = Toxicity against human HeLa cells incubated for 48 hrs by MTT assay; format: cell-based
In short: (§1)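 HeLa cells kept in DMEM with 10% FBS and penicillin-streptomycin (100 U/mL) at 37 °C, 5% CO₂, split with 0.25% trypsin at 80–90% confluence. After 3 passages, about 1 × 10⁴ cells per well were seeded and left overnight to attach. Compound exposure 48 h. MTT (5 mg/mL in PBS) added for 4 h, formazan dissolved in DMSO, OD read at 570 nm.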

[8] = tested on: Staphylococcus aureus; assay: Antibacterial activity against Staphylococcus aureus RN 4220 incubated for 24 hrs serial dilution method; format: functional; conditions: RN 4220, 24 h
[9] = tested on: Staphylococcus aureus; assay: Potency index, ratio of MIC for norfloxacin to MIC for compound against multidrug-resistant Staphylococcus aureus CCARM 3167 incubated for 24 hrs serial dilution method; format: functional
[10] = tested on: Staphylococcus aureus; assay: Potency index, ratio of MIC for norfloxacin to MIC for compound against multidrug-resistant Staphylococcus aureus CCARM 3506 incubated for 24 hrs serial dilution method; format: functional
[11] = tested on: Staphylococcus aureus; assay: Potency index, ratio of MIC for oxacillin to MIC for compound against quinolone-resistant Staphylococcus aureus CCARM 3519 incubated for 24 hrs serial dilution method; format: functional
[12] = tested on: Staphylococcus aureus; assay: Antibacterial activity against Staphylococcus aureus KCTC 503 incubated for 24 hrs serial dilution method; format: functional; conditions: KCTC 503, 24 h
[13] = tested on: HeLa; assay: Toxicity against human HeLa cells at 1 ug/ml incubated for 48 hrs by MTT assay; format: cell-based; in short: as §1
[14] = tested on: Staphylococcus aureus; assay: Antibacterial activity against multidrug-resistant Staphylococcus aureus CCARM 3167 incubated for 24 hrs serial dilution method; format: functional; conditions: CCARM 3167, 24 h
[15] = tested on: HeLa; assay: Toxicity against human HeLa cells at 2 ug/ml incubated for 48 hrs by MTT assay; format: cell-based; in short: as §1
[16] = tested on: Staphylococcus aureus; assay: Antibacterial activity against Staphylococcus aureus KCTC 209 incubated for 24 hrs serial dilution method; format: functional; conditions: KCTC 209, 24 h
[17] = tested on: Staphylococcus aureus; assay: Potency index, ratio of MIC for norfloxacin to MIC for compound against quinolone-resistant Staphylococcus aureus CCARM 3519 incubated for 24 hrs serial dilution method; format: functional
[18] = tested on: Staphylococcus aureus; assay: Potency index, ratio of MIC for oxacillin to MIC for compound against multidrug-resistant Staphylococcus aureus CCARM 3167 incubated for 24 hrs serial dilution method; format: functional
[19] = tested on: Staphylococcus aureus; assay: Antibacterial activity against multidrug-resistant Staphylococcus aureus CCARM 3506 incubated for 24 hrs serial dilution method; format: functional; conditions: CCARM 3506, 24 h
[20] = tested on: Escherichia coli; assay: Antibacterial activity against Escherichia coli 1356 at 64 ug/ml incubated for 24 hrs serial dilution method; format: functional, organism-based
[21] = tested on: Staphylococcus aureus; assay: Antibacterial activity against Staphylococcus aureus KCTC 209 at 64 ug/ml incubated for 24 hrs serial dilution method; format: functional, organism-based
[22] = tested on: Staphylococcus aureus; assay: Antibacterial activity against multidrug-resistant Staphylococcus aureus CCARM 3167 at 64 ug/ml incubated for 24 hrs serial dilution method; format: functional, organism-based
[23] = tested on: Staphylococcus aureus; assay: Antibacterial activity against quinolone-resistant Staphylococcus aureus CCARM 3505 at 64 ug/ml incubated for 24 hrs serial dilution method; format: functional, organism-based
[24] = tested on: Staphylococcus aureus; assay: Antibacterial activity against multidrug-resistant Staphylococcus aureus CCARM 3506 at 64 ug/ml incubated for 24 hrs serial dilution method; format: functional, organism-based
[25] = tested on: Staphylococcus aureus; assay: Antibacterial activity against Staphylococcus aureus KCTC 503 at 64 ug/ml incubated for 24 hrs serial dilution method; format: functional, organism-based
[26] = tested on: Staphylococcus aureus; assay: Antibacterial activity against Staphylococcus aureus RN 4220 at 64 ug/ml incubated for 24 hrs serial dilution method; format: functional, organism-based
[27] = tested on: Staphylococcus aureus; assay: Antibacterial activity against quinolone-resistant Staphylococcus aureus CCARM 3519 at 64 ug/ml incubated for 24 hrs serial dilution method; format: functional, organism-based

SMILES | MIC [1] | Ratio [2] | Ratio [3] | Ratio [4] | MIC [5] | MIC [6] | MIC [8] | Ratio [9] | Ratio [10] | Ratio [11] | MIC [12] | Activity [13] | MIC [14] | Activity [15] | MIC [16] | Ratio [17] | Ratio [18] | MIC [19] | Activity [20] | Activity [21] | also measured
Cc1nn(-c2ccccc2)c(Oc2ccc(Cl)cc2Cl)c1/C=C1\SC(=S)N([C@@H](Cc2ccccc2)C(=O)O)C1=O | 2 µg/mL (≈ 3.28 µM) | 32 | 32 | 8 | 2 µg/mL (≈ 3.28 µM) | > 64 µg/mL | 2 µg/mL (≈ 3.28 µM) | 8 | 8 | 32 | > 64 µg/mL | Non-toxic | 1 µg/mL (≈ 1.64 µM) | Non-toxic | > 64 µg/mL | 8 | 32 | 1 µg/mL (≈ 1.64 µM) |  |  | IC50 at 48 h [7]: 3.54 µg/mL (≈ 5.8 µM)
Cc1nn(-c2ccccc2)c(Oc2ccc(Br)cc2)c1/C=C1\SC(=S)N([C@@H](Cc2c[nH]c3ccccc23)C(=O)O)C1=O | 1 µg/mL (≈ 1.52 µM) | 64 | 64 | 4 | 1 µg/mL (≈ 1.52 µM) | > 64 µg/mL | 2 µg/mL (≈ 3.03 µM) | 4 | 4 | 64 | > 64 µg/mL |  | 1 µg/mL (≈ 1.52 µM) |  | > 64 µg/mL | 4 | 64 | 1 µg/mL (≈ 1.52 µM) |  |  | 
Cc1nn(-c2ccccc2)c(Oc2ccc(Cl)cc2Cl)c1/C=C1\SC(=S)N([C@@H](Cc2c[nH]c3ccccc23)C(=O)O)C1=O | 1 µg/mL (≈ 1.54 µM) | 64 | 64 | 4 | 1 µg/mL (≈ 1.54 µM) | > 64 µg/mL | 2 µg/mL (≈ 3.08 µM) | 4 | 4 | 64 | > 64 µg/mL | Non-toxic | 1 µg/mL (≈ 1.54 µM) | Non-toxic | > 64 µg/mL | 4 | 64 | 1 µg/mL (≈ 1.54 µM) |  |  | IC50 at 48 h ([7]; read-out: IC50): 5.76 µg/mL (≈ 8.87 µM)
Cc1nn(-c2ccccc2)c(Oc2ccc(F)cc2)c1C=O |  |  |  |  |  |  |  |  |  |  |  |  |  |  |  |  |  |  | inactive | inactive | Activity [22]: inactive; Activity [23]: inactive; Activity [24]: inactive; Activity [25]: inactive; Activity [26]: inactive; Activity [27]: inactive
Cc1nn(-c2ccccc2)c(Oc2ccc(Cl)cc2Cl)c1C=O |  |  |  |  |  |  |  |  |  |  |  |  |  |  |  |  |  |  | inactive | inactive | Activity [22]: inactive; Activity [23]: inactive; Activity [24]: inactive; Activity [25]: inactive; Activity [26]: inactive; Activity [27]: inactive
Cc1ccc(Oc2c(/C=C3\SC(=S)N([C@@H](Cc4c[nH]c5ccccc45)C(=O)O)C3=O)c(C)nn2-c2ccccc2)c(C)c1 | 1 µg/mL (≈ 1.64 µM) | 64 | 64 | 4 | 1 µg/mL (≈ 1.64 µM) | > 64 µg/mL | 2 µg/mL (≈ 3.29 µM) | 4 | 4 | 64 | > 64 µg/mL |  | 1 µg/mL (≈ 1.64 µM) |  | > 64 µg/mL | 4 | 64 | 1 µg/mL (≈ 1.64 µM) |  |  | 
